Screening results from PubChem BioAssay.
MC4R barr agon: MC4R agonists recruiting beta-arrestin, primary screen, cell-based, luminescence, agonist arm of biased-ligand search. Melanocortin receptor 4 (Homo sapiens), P32245. U2OS MC4R beta-arrestin complementation; percent of melanotan II response, DMSO zero. activation, % at 8.9 µM. 360,000 tested, 0.98% active. AID 540308, 2011;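 active = activation above a per-plate cutoff, the mean activation of sample wells on that plate plus 3 SD, cut at about 8% in these data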
Target sequence (P32245 whole entry, looked up): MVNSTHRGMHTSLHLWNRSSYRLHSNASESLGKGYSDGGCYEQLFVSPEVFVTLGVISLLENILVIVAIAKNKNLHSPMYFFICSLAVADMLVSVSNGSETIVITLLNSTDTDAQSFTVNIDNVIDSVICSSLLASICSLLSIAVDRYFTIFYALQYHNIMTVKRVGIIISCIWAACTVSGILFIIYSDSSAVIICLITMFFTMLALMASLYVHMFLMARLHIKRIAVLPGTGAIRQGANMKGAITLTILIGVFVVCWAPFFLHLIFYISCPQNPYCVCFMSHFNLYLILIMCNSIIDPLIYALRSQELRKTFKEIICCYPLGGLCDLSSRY
aDG glyco act: activators of alpha-DG glycosylation, primary screen, uHTS, Pro5-aDG cells, AlphaScreen. alpha-DG glycosylation AlphaScreen (IIH6); 0% Pro5, 100% B10-LARGE cell signal. activation, % at 10 µM. 360,000 tested, 0.22% active. AID 624168, 2012;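 active = activation of at least 8% versus controls, or a plate z-score of at least 8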;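 note: Pro5 are CHO cells carrying HIG-tagged alpha-DG that lacks glycosylation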
MC4R antagonist: MC4R antagonists of cAMP signaling, primary screen, cell-based, TR-FRET, antagonist arm of biased-ligand search; Melanocortin receptor 4 (Homo sapiens), P32245; MC4R-expressing cells, MTII-stimulated cAMP, LANCE TR-FRET; inhibition, % at 6.5 µM; 360,000 tested, 0.48% active; AID 540295, 2011;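 active = inhibition above its plate's cutoff, the mean of tested wells on that plate plus 3 SD, cut at about 29% in these data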;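 note: 0% = Melanotan II alone and 100% = Melanotan II plus saturating MCL0020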
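Material: human MC4R-expressing U2OS cells. Probe or stimulus: Melanotan II challenge. Dosing: 6.5 µM single dose. Times: 30-min compound, 1-h challenge, 1-h detection, room temperature. Technique: TR-FRET with Eu-cAMP and labeled anti-cAMP, 671 nm. Replication: singlicate.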
Tb MetRS inh: T. brucei MetRS inhibitors, primary screen, biochemical, luminescence | methionyl-tRNA synthetase (Trypanosoma brucei brucei) | inhibition, % at 11.9 µM | purified T. brucei MetRS, ATP depletion, Kinase-Glo luminescence | 360,000 tested, 0.4% active;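 active = inhibition above a per-plate cutoff of the control wells' mean inhibition plus 3 SD, cut at about 5.5% in these data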;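 note: 0% = DMSO wells median and 100% = median of wells with control inhibitor compound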
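Test system – parasite MetRS enzyme · Reagent – substrates ATP, L-methionine and bulk Escherichia coli tRNA · Doses – 11.9 µM compound single dose, 0.9% DMSO · Times – 15 min enzyme-compound preincubation, 2 h reaction, 10 min detection, 25 °C · Signal – Kinase-Glo luminescence, ATP depletion format · Controls – DMSO-only wells as low control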
NTR1 agonist: agonists of human NTR1, primary screen, imaging, U2OS cells, beta-arrestin-GFP, high content; NTR1-U2OS beta-arrestin-GFP spot imaging, agonist mode; activation, % at 20 µM; 330,000 tested, 0.17% active; AID 493036, 2011;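 active = activation at or above 40% of the spot to cytoplasm intensity ratio, with at least 20 cells analyzed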;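 note: 0% = DMSO without peptide and 100% = 100 nM NTR1 peptide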
Target sequence (P30989 whole entry, looked up): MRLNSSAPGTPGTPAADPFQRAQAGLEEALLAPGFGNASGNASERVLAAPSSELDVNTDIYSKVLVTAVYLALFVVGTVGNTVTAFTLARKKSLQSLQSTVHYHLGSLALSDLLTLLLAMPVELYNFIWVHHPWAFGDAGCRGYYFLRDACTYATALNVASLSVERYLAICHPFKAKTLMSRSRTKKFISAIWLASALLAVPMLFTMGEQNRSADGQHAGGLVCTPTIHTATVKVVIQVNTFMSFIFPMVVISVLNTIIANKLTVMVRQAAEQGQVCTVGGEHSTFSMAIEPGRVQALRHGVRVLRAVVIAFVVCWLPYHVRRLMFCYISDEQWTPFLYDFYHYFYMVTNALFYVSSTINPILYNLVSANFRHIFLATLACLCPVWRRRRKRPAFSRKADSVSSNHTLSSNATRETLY
H9c2 TAG inh: inhibitors of triacylglycerol accumulation, primary screen, cell-based, uHTS, fluorescence, H9c2 | H9c2 cells, Nile Red lipid (TAG) fluorescence; cells loaded with 200 µM oleic acid | inhibition, % at 12.5 µM | 230,000 tested, 0.66% active | AID 651582, 2012;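 active = pattern-corrected inhibition of lipid staining of at least 50% with the nuclear-stain viability signal not falling by more than 50%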;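 note: 0% = DMSO wells and 100% = triacsin C control wells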
U2OS cAMP counter: nonselective cAMP signaling inhibitors, parental cells, counter-screen for MC4R biased antagonist project, cell-based, TR-FRET, U2OS, forskolin, triplicate. shares compounds with MC4R antagonist. LANCE TR-FRET. inhibition, % at 6.5 µM. 1,600 tested, 26% active. AID 602193, 2012;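 active = mean inhibition over triplicates above the low-control well mean plus 3 SD, set per campaign, cut at about 13% in these data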;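 note: signal is single emission at 671 nm which falls as cellular cAMP rises; 0% = forskolin-stimulated wells and 100% = buffer without forskolin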
MC4R cAMP antag: MC4R cAMP antagonists, retest, confirmation, cell-based, TR-FRET; inhibition, % at 6.5 µM; 1,600 tested, 27% active; AID 602195, 2012; shares compounds with MC4R antagonist; MC4R-expressing cells, MTII-stimulated cAMP; in the data active = inhibition above about 29%;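 note: 0% = agonist stimulated wells alone and 100% = agonist stimulated wells plus saturating reference antagonist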
Numbers without * were called inactive; . = not tested or not shown. A selection: hits, their analogues and other compounds. The true share with any hit is near 2.4%.

SMILES | MC4R barr agon | aDG glyco act | MC4R antagonist | Tb MetRS inh | NTR1 agonist | H9c2 TAG inh | U2OS cAMP counter | MC4R cAMP antag
COC(=O)[C@]1(Sc2ccc(C)cc2)CC(=O)N[C@@H]1c1ccccc1 | . | 0.0 | . | 0.1 | . | . | . | .
COc1ccc(S(=O)(=O)N(C)CC(=O)Nc2ccc(C(N)=O)cc2)cc1OC | -1.4 | 0.1 | 12.4 | -0.2 | -0.2 | -4.7 | . | .
O=C(CNC(=O)/C(=C\c1ccc(Br)cc1)NC(=O)c1ccccc1)OCc1ccccc1 | -2.9 | 0.0 | 39.9* | -0.6 | 22.1 | . | 18.7* | 47.7*
Cc1c(/C=N/n2cnnc2)c2ccccc2n1CCOc1ccc(Cl)cc1 | 7.3 | 2.4 | -1.9 | -0.1 | 12.4 | . | . | .
CCc1nc2ccc(C(=O)Nc3ccc4c(c3)OCC(=O)N4)cn2c1N(CC)Cc1cccc(Br)c1 | 0.6 | 0.2 | 21.1 | -0.2 | . | 25.5 | . | .
COc1ccc(-c2cnc3c(NC(C)=O)cc(-c4cccc(NS(C)(=O)=O)c4)cn23)cc1OC | 2.9 | -0.1 | 2.0 | -0.1 | . | -9.1 | . | .
NS(=O)(=O)c1ccc(Oc2ccc(S(N)(=O)=O)cc2)cc1 | 2.3 | 0.1 | 8.2 | -0.6 | 1.6 | -0.8 | . | .
CCCCn1c(SCC(=O)NCc2ccco2)nc2ccccc2c1=O | -3.6 | -0.2 | 8.4 | -0.6 | -0.4 | 18.1 | . | .
O=C(CCCc1nc2ccccc2s1)NCc1cccnc1 | -0.8 | 0.2 | 28.9* | -0.8 | -0.7 | -7.5 | -0.1 | 0.1
O=C1OCCC1Sc1nnnn1-c1ccc(Cl)cc1 (centres undefined) | -2.4 | -0.1 | 38.1* | -0.9 | 0.7 | -1.6 | 21.6* | 38.6*
COc1ccc(CCNC(=O)c2cc(S(=O)(=O)N3CCCCC3)c[nH]2)cc1OC | 1.4 | -0.1 | 2.5 | 1.0 | 1.9 | -7.7 | . | .
COCCNC(=O)c1ccccc1NC(=O)Nc1ccccc1 | -0.3 | 0.0 | 30.8* | -0.6 | 0.2 | -3.6 | 3.0 | 10.7
CC(c1ccco1)N(C(=O)c1ccccc1NS(=O)(=O)c1ccc(Cl)c([N+](=O)[O-])c1)c1ccccn1 (centres undefined) | -1.5 | -0.1 | 39.2* | -0.1 | 15.9 | . | 6.3 | 15.9
CCN1CCN(C(=O)/C=C/c2ccc(C(C)C)cc2)CC1 | -3.4 | 0.4 | 6.4 | -0.3 | 0.6 | -35.8 | . | .
COc1ccc(NC(=O)c2cc(-c3ccc(F)cc3OC)n[nH]2)c(OC)c1 | 1.4 | -0.4 | 30.0* | -0.1 | . | 0.3 | 3.8 | 3.9
O=C(CSc1c2c(nc3cc(Cl)ccc13)CCCC2)NCCN1CCOCC1 | -2.5 | -0.2 | 29.6* | 0.2 | 2.4 | . | 3.1 | 23.6
Cc1cccc2c1NC(=O)/C2=C\C(=O)c1cccs1 | -1.4 | -0.2 | 30.3* | 0.4 | 28.2 | . | 3.3 | 4.3
O=c1ccn([C@@H]2O[C@H](CNCc3cccn3-c3ccncc3)[C@@H](O)[C@H]2O)c(=O)[nH]1 | . | 0.0 | . | -0.6 | . | . | . | .
CC(=O)c1cccc(NC(=S)NC(=O)c2ccccc2Cl)c1 | -1.1 | -0.2 | 29.6* | 0.1 | -0.3 | . | 2.4 | 6.9
CCCCNC(=O)C1(C)CCN1C(=O)c1cccc2c1OCCO2 (centres undefined) | -1.6 | 0.0 | 5.8 | -0.3 | . | -12.0 | . | .
CCOC(=O)c1c(NC(=S)Nc2ccc(C)cc2)sc2c1CCC2 | 3.3 | 0.0 | 3.9 | 0.5 | 16.3 | . | . | .
Cc1csc(C(C)N(C)C(=O)CCc2nnc(CCc3ccccc3)o2)n1 (centres undefined) | 1.2 | -0.1 | 28.7* | 0.9 | -0.3 | 5.0 | 1.7 | 1.3
COc1ccccc1C(=O)Nc1ccc(NC(=O)C2CCCCC2)nc1 | 0.5 | 0.1 | 31.3* | 0.2 | -0.5 | . | 3.3 | 12.7
CC(OC(=O)c1cccc(N2C(=O)c3ccccc3C2=O)c1)C(=O)Nc1ccc(N(C)C)cc1 (centres undefined) | -0.4 | -0.4 | 32.7* | -0.1 | -0.3 | . | -7.1 | -14.5
CC/C(C)=N\NC(=O)CNC(=O)c1ccc(Cl)cc1Cl | 0.3 | 0.0 | 30.8* | 0.6 | -0.3 | . | 2.1 | 1.7
SMILES | MC4R barr agon | aDG glyco act | MC4R antagonist | Tb MetRS inh | NTR1 agonist | H9c2 TAG inh | U2OS cAMP counter | MC4R cAMP antag
Clc1cccc(Oc2ncccn2)c1 | 1.4 | 0.1 | 31.4* | -0.4 | 2.3 | . | 2.3 | 0.1
CCOC(=O)c1ccc(NC(=O)NCc2ccccc2OC)cc1 | -0.8 | 0.6 | 30.4* | -0.4 | -0.6 | 9.9 | 1.7 | 4.0
Cc1cccc(C)c1N1C(=O)c2ccccc2NC(=O)C1C(=O)NCCOc1ccccc1 (centres undefined) | . | -0.1 | . | 0.3 | . | . | . | .
NNC(=O)CNC(=O)C12CC3CC(CC(C3)C1)C2 | 3.3 | -0.3 | 29.4* | 2.5 | -2.3 | -8.1 | -4.7 | -16.0
CC(C)c1ccc(S(=O)(=O)Nc2ccc(-n3cnnn3)cc2)cc1 | -0.9 | -0.1 | 7.5 | -0.3 | 0.9 | -30.7 | . | .
Cc1ccc(-n2cc(CNCCn3nc(C)cc3C)c(-c3ccc(F)cc3)n2)cc1 | 3.6 | 1.4 | 7.4 | -0.5 | 4.1 | -2.2 | . | .
C=C1C(=O)C23C(O)C1CCC2C12CCCC(C)(COC(C)=O)C1C(O)C3(O)OC2 (centres undefined) | -1.6 | -0.4 | 31.2* | -0.4 | . | 93.0* | 7.8 | -13.3
COC(=O)c1ccc2c(=O)n(Cc3ccco3)c(SCC(=O)Nc3ccccc3Cl)nc2c1 | 0.2 | 0.1 | 29.0* | -0.4 | 7.7 | . | -3.1 | -4.9
Cc1nc2ccccc2n1C(c1cccnc1)c1nc2ccccc2[nH]1 (centres undefined) | . | 0.0 | . | 0.3 | . | . | . | .
C=CCc1ccccc1OCC(O)CN1CCOCC1 (centres undefined) | -0.4 | 0.0 | 9.5 | -0.1 | 2.2 | -0.3 | . | .
CCOC(=O)COc1ccccc1/C=C\[N+](=O)[O-] | -5.0 | -0.4 | 29.4* | -0.3 | . | . | 37.1* | 43.7*
COc1ccc(-c2nnc(SCc3ccccc3F)o2)cc1OC | -0.3 | 0.0 | -3.8 | 0.1 | 2.0 | -10.7 | . | .
CN(NS(=O)(=O)c1ccc(Br)cc1)c1nc(C(F)(F)F)nc2ccccc12 | 0.2 | 0.4 | 31.6* | 0.2 | 3.0 | . | 1.4 | -1.5
CN(c1ccc(OCC(=O)OCC(=O)Nc2ccccc2)cc1)S(=O)(=O)c1cccs1 | -0.6 | 0.0 | 30.6* | -0.6 | -1.5 | . | 13.7* | 36.7*
